The source made the active and inactive calls. The rule behind the calls is not given here.
How the values were obtained:
Histamine H3 receptor = Histamine H3 receptor (Homo sapiens, UniProt Q9Y5N1); assay: Displacement of [3H]Nalpha-methylhistamine from recombinant human H3 receptor expressed in HEK293 cells after 90 mins by liquid scintillation counting method; type: cell-based
How it was run: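 Thawed, homogenized membranes from HEK-293 cells stably expressing full-length human H3R, incubated 90 min at RT with shaking with 2 nM [3H]Nα-methylhistamine (KD 3.08 nM) and 5–11 concentrations (0.01 nM–10 µM). Nonspecific binding with pitolisant 10 µM. GF/B filtration (0.3% PEI), ice-cold water washes, scintillation counting. Ki by Cheng-Prusoff; mean (95% CI), ≥3 experiments in at least duplicate.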

Mus musculus [1] = assay: Anticonvulsant activity in maximal electroshock induced seizure TO mouse model assessed as suppression of tonic hind limb extension at 10 mg/kg, ip pretreated for 30 to 45 mins followed by maximal electroshock induction; type: functional, organism-based
[2] = (§1) Antagonist activity at muscarinic receptor in guinea pig ileum assessed as carbachol-induced ileum contraction measured after 15 mins; conditions: Cavia porcellus, 0.25 h; read-out: pA2 (converted)
How it was run: (§2)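 Male guinea-pig ileum (300-400 g), 2 cm segments in Krebs solution at 37°C, pH 7.4, O2/CO2 19:1, 0.5 g resting tension, 60 min equilibration. Cumulative agonist curves were run with histamine (10 nM–10 µM; H1) or carbachol (3 nM–3 µM; muscarinic), then repeated after 15 min with one antagonist concentration per tissue. Responses were taken as % of first-curve Emax, with pA2 from Schild analysis or pKB from the concentration ratio.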

Mus musculus [3] = assay: Toxicity in TO mouse model assessed as mortality at 10 mg/kg, ip; type: organism-based; conditions: in vivo
Cavia porcellus [4] = organism: Cavia porcellus; assay: as §1; how it was run: as §2
Mus musculus [5] = assay: Anticonvulsant activity in ip dosed maximal electroshock induced seizure TO mouse model assessed as suppression of tonic hind limb extension pretreated for 30 to 45 mins followed by maximal electroshock induction; type: functional, organism-based
[6] = molecular target: Histamine H1 receptor (Cavia porcellus) (UniProt P31389); assay: Agonist activity at H1 receptor in guinea pig ileum assessed as induction of ileum contraction measured after 15 mins
[7] = molecular target: Histamine H1 receptor (Cavia porcellus) (UniProt P31389); assay: Competitive antagonist activity at H1 receptor in guinea pig ileum assessed as inhibition of histamine-induced ileum contraction measured after 15 mins
How it was run: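 Ileum from male guinea pigs cut into 2 cm segments in Krebs at 37°C, pH 7.4, O2/CO2 19:1, 0.5 g resting tension, equilibrated 60 min. Cumulative histamine curve (10 nM–10 µM), then 15 min with one antagonist concentration per tissue and a repeat curve. Responses are % of first-curve max. pA2 comes from Schild analysis if slope ≈1, otherwise pKB from concentration ratio; 4–8 repeats.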

Rattus norvegicus [8] = assay: Reversal of RAMH-induced dipsogenia in ip dosed Krf:(WI) WU rat assessed as inhibition of drinking response pretreated for 30 mins followed by RAMH stimulation for 20 mins measured for 30 mins; type: functional
How it was run: (§3)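 Male Wistar Krf:(WI) WU rats (<250 g), 6–8 per group. Compound, pitolisant or vehicle (1% Tween 80) given i.p. 30 min before RAMH 10 mg/kg i.p. Water intake measured for 30 min, starting 20 min after RAMH. Inhibition = 100 − (individual intake / RAMH-group intake) × 100. ED50 by log-probit with 95% CL; one-way ANOVA with Dunnett.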

Mus musculus [9] = assay: Reversal of scopolamine-induced memory deficit in Albino Swiss CD-1 mouse assessed as increase in step through latency time at 2.5 to 30 mg/kg, ip treated for 1 hr prior to testing followed by scopolamine challenge measured after 30 mins by passive avoidance test; type: functional, organism-based
[10] = Drug metabolism in human liver microsomes after 2 hrs by UPLC analysis; type: ADME, microsome; conditions: read-out: Drug metabolism
How it was run: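 Incubation with human liver microsomes for 120 min; reaction mixture analysed by UPLC-MS, with MS fragmentation used to identify metabolites. In silico site-of-metabolism prediction run alongside.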

Mus musculus [11] = assay: Reversal of scopolamine-induced memory deficit in Albino Swiss CD-1 mouse assessed as increase in step through latency time at 2.5 to 30 mg/kg, ip treated for 1 hr before training followed by scopolamine challenge 30 mins before training measured 24 hrs after training trial by passive avoidance test; type: functional, organism-based
[12] = molecular target: Histamine H1 receptor (Cavia porcellus) (UniProt P31389); assay: Antagonist activity at H1 receptor in guinea pig ileum assessed as inhibition of histamine-induced ileum contraction measured after 15 mins; how it was run: as §2
Cavia porcellus [13] = organism: Cavia porcellus; assay: Agonist activity at muscarinic receptor in guinea pig ileum assessed as induction of ileum contraction measured after 15 mins
Rattus norvegicus [14] = assay: Reversal of RAMH-induced dipsogenia in Krf:(WI) WU rat assessed as inhibition of drinking response at 1.25 mg/kg, ip pretreated for 30 mins followed by RAMH stimulation for 20 mins measured for 30 mins relative to control; type: functional; how it was run: as §3
Histamine H4 receptor = Histamine H4 receptor (Homo sapiens, UniProt Q9H3N8); assay: Inhibition of human H4 receptor

Histamine H3 receptor, sequence (Q9Y5N1 whole entry): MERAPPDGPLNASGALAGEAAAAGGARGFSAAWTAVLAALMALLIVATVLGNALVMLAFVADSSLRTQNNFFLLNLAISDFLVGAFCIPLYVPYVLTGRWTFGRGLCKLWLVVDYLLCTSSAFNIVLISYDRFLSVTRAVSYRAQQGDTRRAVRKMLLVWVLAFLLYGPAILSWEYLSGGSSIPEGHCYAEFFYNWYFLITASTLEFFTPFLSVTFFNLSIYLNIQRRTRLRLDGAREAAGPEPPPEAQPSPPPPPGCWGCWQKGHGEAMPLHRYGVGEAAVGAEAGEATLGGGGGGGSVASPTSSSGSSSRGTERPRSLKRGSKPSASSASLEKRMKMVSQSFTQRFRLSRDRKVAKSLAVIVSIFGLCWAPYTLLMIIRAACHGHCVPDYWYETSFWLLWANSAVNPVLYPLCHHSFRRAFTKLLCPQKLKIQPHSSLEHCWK
Histamine H1 receptor (Cavia porcellus), sequence (P31389 whole entry): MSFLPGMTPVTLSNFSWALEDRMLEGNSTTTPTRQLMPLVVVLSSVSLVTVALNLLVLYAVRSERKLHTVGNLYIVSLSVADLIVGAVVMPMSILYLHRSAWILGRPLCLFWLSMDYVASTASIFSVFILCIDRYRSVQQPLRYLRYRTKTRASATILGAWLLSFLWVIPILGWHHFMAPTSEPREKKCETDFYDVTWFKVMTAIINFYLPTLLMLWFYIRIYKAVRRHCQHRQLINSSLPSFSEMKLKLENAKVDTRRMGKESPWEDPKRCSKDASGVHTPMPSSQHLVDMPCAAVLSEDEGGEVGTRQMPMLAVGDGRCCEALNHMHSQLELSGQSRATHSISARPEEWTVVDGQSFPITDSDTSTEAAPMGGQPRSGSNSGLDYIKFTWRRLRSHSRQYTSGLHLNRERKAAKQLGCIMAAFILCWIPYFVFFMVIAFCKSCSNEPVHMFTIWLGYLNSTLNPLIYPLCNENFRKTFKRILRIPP

Row | Structure (SMILES) | Ki (Histamine H3 receptor) | further results
1 | CC(C)(C)c1ccc(OCCCCN2CCN(C(=O)C3CCCO3)CC2)cc1 (stereo not given) | > 10 µM | 
2 | CC(C)(C)c1ccc(OCCCN2CCCCC2)cc1 | 0.022 µM | 
3 | CCC(C)(C)c1ccc(OCCCN2CCN(c3ncccn3)CC2)cc1 | 5.41 µM | 
4 | CC(C)(C)c1ccc(OCCCN2CCN(c3ccccn3)CC2)cc1 | > 10 µM | 
5 | CN1[C@@H]2CC[C@H]1C[C@@H](OC(=O)C(CO)c1ccccc1)C2 (stereo not given in full) [ATROPINE] |  | Kb [2]: 0.00104 µM
6 | CCC(C)(C)c1ccc(OCCCN2CCN(c3ccccn3)CC2)cc1 | 5.2 µM | 
7 | O=C1NC(=O)C(c2ccccc2)(c2ccccc2)N1 [PHENYTOIN] |  | Activity (Mus musculus [3]): Non-Toxic; Activity (Mus musculus [1]): Active
8 | CC(C)(C)c1ccc(OCCCN2CCN(c3cnccn3)CC2)cc1 | 8.74 µM | 
9 | CCC(C)(C)c1ccc(OCCCCN2CCN(c3cnccn3)CC2)cc1 | 0.683 µM | 
10 | CC(C)(C)c1ccc(OCCCCN2CCN(c3ccncc3)CC2)cc1 | 0.0378 µM | inhibition (Cavia porcellus [4]): Dose-dependent effect; pKb (Cavia porcellus [4]): 6.39; Activity (Mus musculus [5]): Dose-dependent effect; Activity [6]: inactive; pKb [7]: 6.15; ED50 (Rattus norvegicus [8]): 10.7 mg/kg; inhibition (Rattus norvegicus [8]): Dose-dependent effect; Activity (Mus musculus [9]): inactive; metabolised at 2 h [10]: 30%; Activity (Mus musculus [11]): Active; inhibition [12]: Dose-dependent effect; Activity (Cavia porcellus [13]): inactive
11 | Clc1ccc(CCCOCCCN2CCCCC2)cc1 [PITOLISANT] |  | inhibition in vivo at 1.25 mg/kg (Rattus norvegicus [14]): 87.4%; Ki (Histamine H4 receptor): > 100 µM
12 | CC(C)(C)c1ccc(OCCCCN2CCN(c3ccccn3)CC2)cc1 | 2.96 µM | 

Second part, led by results:

Row | Ki (Histamine H3 receptor) | Structure (SMILES) | further results
13 | > 10 µM | CC(C)(C)c1ccc(OCCCN2CCN(C(=O)C3CCCO3)CC2)cc1 (stereo not given) | 
14 | 0.883 µM | CC(C)(C)c1ccc(OCCCCN2CCN(c3ncccn3)CC2)cc1 | 
15 | > 10 µM | CCC(C)(C)c1ccc(OCCCCN2CCN(C(=O)C3CCCO3)CC2)cc1 (stereo not given) | 
16 | 6.21 µM | CCC(C)(C)c1ccc(OCCCN2CCN(c3cnccn3)CC2)cc1 | 
17 | > 10 µM | CCC(C)(C)c1ccc(OCCCCN2CCN(c3cccnc3)CC2)cc1 | 
18 | 3.42 µM | CC(C)(C)c1ccc(OCCCCN2CCN(c3cccnc3)CC2)cc1 | 
19 | > 10 µM | CCC(C)(C)c1ccc(OCCCN2CCN(C(=O)C3CCCO3)CC2)cc1 (stereo not given) | 
20 | 0.0306 µM | CCC(C)(C)c1ccc(OCCCN2CCN(c3ccncc3)CC2)cc1 | Activity (Mus musculus [1]): Active
21 | 3.65 µM | CCC(C)(C)c1ccc(OCCCN2CCN(c3cccnc3)CC2)cc1 | 
22 | 5.48 µM | CC(C)(C)c1ccc(OCCCCN2CCN(c3cnccn3)CC2)cc1 | 
23 | 3.83 µM | CC(C)(C)c1ccc(OCCCN2CCN(c3ncccn3)CC2)cc1 | 
24 | 2.26 µM | CCC(C)(C)c1ccc(OCCCCN2CCN(c3ncccn3)CC2)cc1 | 
25 | 8.16 µM | CC(C)(C)c1ccc(OCCCN2CCN(c3cccnc3)CC2)cc1 | 
26 | 0.482 µM | CCC(C)(C)c1ccc(OCCCCN2CCN(c3ccccn3)CC2)cc1 | 
27 | 0.12 µM | CCC(C)(C)c1ccc(OCCCCN2CCN(c3ccncc3)CC2)cc1 | Activity (Mus musculus [1]): Active
28 | 0.016 µM | CC(C)(C)c1ccc(OCCCN2CCN(c3ccncc3)CC2)cc1 | Activity (Mus musculus [1]): Active

— ChEMBL document CHEMBL4152242, “Synthesis and biological activity of novel tert-butyl and tert-pentylphenoxyalkyl piperazine derivatives as histamine H3R ligands” (Eur J Med Chem, 2018)
